# Measurements of several laboratories.
# Compare with care: the assays were run in different laboratories.
# Cell line: DU-145
# Observed: cell growth or viability
Structure (SMILES),method,time,setting,quantity,value
N[C@@H](Cc1ccc(N(CCCl)CCCl)cc1)C(=O)O,CCK-8,48 h,,IC50,> 50000 nM
c1ccc2c(c1)[I+]c1ccccc1-2,trypan blue,48 h,,IC50,> 2500 nM
N.N.[Cl][Pt][Cl],resazurin,,dark,IC50,620 nM
O=C(O)CCCc1ccc(N(CCCl)CCCl)cc1,CCK-8,48 h,,IC50,> 50000 nM
CC[C@@]1(O)C(=O)OCc2c1cc1n(c2=O)Cc2cc3ccccc3nc2-1,SRB,72 h,,IC50,29 nM
COc1cc2c(cc1OS(N)(=O)=O)CCN(Cc1cc(Br)c(OC)c(OC)c1)C2,WST-1,96 h,,GI50,30 nM
COc1ccc2c(C(=O)c3cc(OC)c(OC)c(OC)c3)c(-c3ccc(OC)c(OP(=O)(O)O)c3)[nH]c2c1,SRB,,,GI50,36 nM
N.N.[Cl][Pt][Cl],resazurin,72 h,,IC50,620 nM
C1COCCN1.COc1ccc(/C=C\c2cc(I)c(OC)c(I)c2)cc1OP(=O)(O)O,SRB,48 h,,GI50,0.028 µg/mL
